The species entered for test [1] is Homo sapiens. The test is described as follows: Binding affinity to human telomeric G-quadruplex 5'-d(GGG[TTAGGG]3)-3' DNA assessed as change in melting temperature at 25 uM measured at 290 nM wavelength by circular dichroism spectroscopic analysis. Summed up:
(§1)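 HTG21 in 10 mM Tris-HCl, pH 7.4, 60 mM KCl. CD melting profiles were read at 265 nm and at 290 nm, and ΔTm was determined from them.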

For test [2], the species on record is Homo sapiens. The test is described as follows: Binding affinity to human telomeric G-quadruplex 5'-d(GGG[TTAGGG]3)-3' DNA assessed as induction of conformation conversion from antiparallel to parallel type at 25 uM after 5 mins by circular dichroism spectroscopic analysis.
Test [3] is filed under the species Homo sapiens. The test is described as follows: Binding affinity to human telomeric G-quadruplex 5'-d(GGG[TTAGGG]3)-3' DNA assessed as change in melting temperature at 25 uM measured at 265 nM wavelength by circular dichroism spectroscopic analysis. Summed up: as §1
(In general: Circular dichroism is the unequal absorption of left and right circularly polarised light.)

The nature of test [4]: Binding affinity to human biotinylated telomeric G-quadruplex 5'-d(GGG[TTAGGG]3)-3' DNA by surface plasmon resonance analysis. The gist of the method: (§2)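 SPR with a Neutravidin-coated sensor chip. Biotinylated duplex DNA and biotinylated HTG21 were folded in running buffer (50 mM Tris-HCl, 100 mM KCl, pH 7.4, 0.005% Tween20) and immobilized. A range of ligand concentrations was injected simultaneously over G-quadruplex, duplex and blank reference channels. Binding plots from sensorgrams gave equilibrium constants (KD).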
(In general: SPR reads the build-up and loss of mass on a sensor chip optically.)

The nature of test [5]: Binding affinity to biotinylated duplex DNA (unknown origin) by surface plasmon resonance analysis. Summed up:
as §2

Test [6] in a line: Binding affinity to biotinylated duplex DNA (unknown origin) up to by surface plasmon resonance analysis. Summed up: as §2
Test [7] addresses Telomerase reverse transcriptase (Homo sapiens, UniProt O14746). The experiment in a line: Inhibition of telomerase in human HL60 cell extract by TRAP-LIG assay. Details: species or system HL-60. Summed up: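 TRAP-LIG: compounds added to telomerase reaction mix containing HL60 cell extract. Ligand removed after enzyme incubation, before amplification. Purified extended products PCR-amplified for 35 cycles (94 °C 30 s, 61 °C 1 min, 72 °C 1 min). IC50 determined.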

Test [8] relates to HL-60. The experiment in a line: Binding affinity to G-quadruplex DNA in human HL60 cells assessed as telomere shortening at 1 uM after 12 days by restriction fragment length assay. The class given is cell-based. Summed up: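 HL60 cells exposed to ligand for 12 days. Genomic DNA digested with Hinf1/Rsa1, run on 0.8% agarose gel and transferred to nylon membrane. DNA fixed by baking at 120 °C for 20 min. Membrane hybridized with DIG-labelled telomeric-repeat probe, then detected with anti-DIG-alkaline phosphatase.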

Test [9] concerns HL-60. The experiment in a line: Binding affinity to G-quadruplex DNA in human HL60 cells assessed as telomere shortening at 0.01 to 1 uM after 12 days by restriction fragment length assay.
Test [10] deals with HL-60. The experiment in a line: Cytotoxicity against human HL60 cells after 48 hrs by MTT assay. It is filed as functional, cell-based. The conditions noted are these: HL-60, 48 h. The gist of the method: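 HL60 cells seeded at 1.0 × 10³ per well and exposed to a range of concentrations for 48 h at 37 °C, 5% CO₂. MTT (5 mg/mL) added for 4 h. Formazan dissolved in DMSO and OD read at 570 nm. Each dose tested in triplicate; IC50 derived from mean OD versus concentration curves.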
On the technique in general: Formazan colour is commonly taken as a measure of viable cells.

The test system of test [11] is HL-60. The experiment in a line: Cytotoxicity against human HL60 cells treated every 3 days up to 12 days. It is filed as functional, cell-based.
Test [12] deals with HL-60. The experiment in a line: Induction of senescence in human HL60 cells assessed as increase in proportion of enlarged and flattened cells at 1 uM after 12 days by senescence-associated beta-galactosidase activity based optical microscopic analysis. It is filed as functional, cell-based. The gist of the method:
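HL60 cells treated continuously for 12 days; 0.1% DMSO as control. Cells fixed 15 min at room temperature in 2% formaldehyde/0.2% glutaraldehyde, then washed with PBS. Stained overnight at 37 °C with 1 mg/mL X-gal solution. Enlarged, flattened, stained cells viewed by optical microscopy.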

Test [13] concerns HL-60. The experiment in a line: Cytotoxicity against human HL60 cells at 0.5 to 1 uM treated every 3 days up to 12 days relative to control. The class given is functional, cell-based.
For test [14], the species on record is Homo sapiens. The test is described as follows: Binding affinity to human biotinylated telomeric G-quadruplex 5'-d(GGG[TTAGGG]3)-3' DNA up to 20 uM by surface plasmon resonance analysis. The gist of the method:
as §2

Activity calls are given as the source filed them. The rule behind the calls is not given here.

Chain of Telomerase reverse transcriptase (O14746 whole entry): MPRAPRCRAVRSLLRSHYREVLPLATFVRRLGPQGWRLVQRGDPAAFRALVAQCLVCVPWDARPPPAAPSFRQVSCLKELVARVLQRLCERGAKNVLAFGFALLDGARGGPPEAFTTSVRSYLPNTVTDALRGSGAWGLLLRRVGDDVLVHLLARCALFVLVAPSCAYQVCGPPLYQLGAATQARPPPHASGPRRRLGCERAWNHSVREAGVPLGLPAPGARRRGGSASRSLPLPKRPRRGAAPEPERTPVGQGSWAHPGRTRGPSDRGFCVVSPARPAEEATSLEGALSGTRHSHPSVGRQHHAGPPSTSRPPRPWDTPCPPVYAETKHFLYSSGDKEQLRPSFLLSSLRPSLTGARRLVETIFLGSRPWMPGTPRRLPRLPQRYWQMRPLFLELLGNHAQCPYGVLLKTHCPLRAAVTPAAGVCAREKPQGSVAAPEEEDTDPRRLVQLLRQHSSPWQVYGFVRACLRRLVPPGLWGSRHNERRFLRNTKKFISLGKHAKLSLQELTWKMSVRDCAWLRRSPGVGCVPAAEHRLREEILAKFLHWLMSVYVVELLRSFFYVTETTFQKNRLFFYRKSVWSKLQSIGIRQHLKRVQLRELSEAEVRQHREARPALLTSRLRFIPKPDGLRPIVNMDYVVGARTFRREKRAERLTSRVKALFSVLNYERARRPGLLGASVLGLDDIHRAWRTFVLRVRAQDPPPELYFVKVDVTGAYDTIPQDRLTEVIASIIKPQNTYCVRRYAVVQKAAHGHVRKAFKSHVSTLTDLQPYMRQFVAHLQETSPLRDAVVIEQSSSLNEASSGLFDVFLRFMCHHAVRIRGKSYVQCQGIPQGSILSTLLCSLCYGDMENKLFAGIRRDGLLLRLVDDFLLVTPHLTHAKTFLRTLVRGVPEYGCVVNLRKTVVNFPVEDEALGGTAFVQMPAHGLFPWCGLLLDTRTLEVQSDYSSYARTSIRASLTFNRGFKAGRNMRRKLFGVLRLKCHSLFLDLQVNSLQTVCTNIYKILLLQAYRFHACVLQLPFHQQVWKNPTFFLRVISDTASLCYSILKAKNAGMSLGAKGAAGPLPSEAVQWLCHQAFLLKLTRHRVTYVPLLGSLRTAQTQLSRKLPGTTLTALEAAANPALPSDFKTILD

For orientation: ΔTm means the change in melting temperature against a reference sample. For the molecule `CN(C)CCCNc1nc(-c2ccccc2NC(=O)c2ccc(NC(=O)CCN3CCOCC3)cc2)nc2ccccc12`, the figures for the ΔTm in the test listed under Homo sapiens [1] and in the test listed under Homo sapiens [3] were 8.2 °C and 15.3 °C, respectively. For the same molecule, in the test listed under Homo sapiens [2], the outcome was Active.

Broadly, the Kd is a measure of binding affinity in units of concentration. Turning to `CCN(CC)CCC(=O)Nc1ccc(C(=O)Nc2ccccc2-c2nc(NCCCN(C)C)c3ccccc3n2)cc1`, the results for the Kd in test [4] and in test [5] were 1.61 µM and 22 µM, respectively. For the same molecule, the figures for the ΔTm in the test listed under Homo sapiens [1] and in the test filed under Homo sapiens [3] were 5.4 °C and 19.6 °C, respectively. Further, the result in the test listed under Homo sapiens [2] was Active.

As to `CN(C)CCCNc1nc(-c2ccccc2NC(=O)c2ccc(NC(=O)CCN3CCN(C)CC3)cc2)nc2ccccc12`, the dissociation constant Kd in test [4] worked out at 1.48 µM; in test [5], 13.2 µM. Further, the thermal shift (ΔTm) in the test filed under Homo sapiens [1] was 8.2 °C; in the test filed under Homo sapiens [3], 21.7 °C. For the same molecule, the outcome in the test listed under Homo sapiens [2] was Active.

For the molecule `CN(C)CCCNc1nc(-c2ccc(Cl)cc2NC(=O)CCN2CCN(C)CC2)nc2ccccc12`, the figures for the ΔTm in the test filed under Homo sapiens [1] and in the test listed under Homo sapiens [3] were 4.4 °C and 14.4 °C, respectively. In addition, in the test filed under Homo sapiens [2], the outcome was Active.

On to `CN(C)CCCNc1nc(-c2ccccc2NC(=O)c2ccc(NC(=O)CN3CCCC3)cc2)nc2ccccc12`, for which the ΔTm amounted to 11.7 °C in the test filed under Homo sapiens [1] and 21.4 °C in the test listed under Homo sapiens [3]. Moreover, in the test filed under Homo sapiens [2], the result was Active.

Turning to `CN(C)CCCNc1nc(-c2ccc(Cl)cc2NC(=O)c2ccc(NC(=O)CCN3CCOCC3)cc2)nc2ccccc12`, the Kd in test [4] was found to be 3.06 µM. Further, the ΔTm stood at 4.7 °C in the test listed under Homo sapiens [1] and 21.6 °C in the test listed under Homo sapiens [3]. The outcome in test [6] was inactive. Moreover, the outcome in the test filed under Homo sapiens [2] was Active.

Regarding `CN(C)CCCNc1nc(-c2ccc(Cl)cc2NC(=O)c2ccc(NC(=O)CCN3CCN(C)CC3)cc2)nc2ccccc12`, the Kd in test [4] was 0.276 µM. For the same molecule, the ΔTm in the test filed under Homo sapiens [1] was 3.4 °C; in the test filed under Homo sapiens [3], over 28 °C. Besides, the outcome in test [6] was inactive. Besides, the outcome in the test listed under Homo sapiens [2] was Active.

Take `CN(C)CCCNc1nc(-c2ccccc2NC(=O)CCN2CCCC2)nc2ccccc12`: the ΔTm was 3.6 °C in the test listed under Homo sapiens [1] and 8.7 °C in the test listed under Homo sapiens [3]. In addition, the result in the test listed under Homo sapiens [2] was Active.

For `CN(C)CCCNc1c2ccccc2nc2c1[nH]c1ccccc12`, the dissociation constant (Kd) in test [4] was 28 µM; in [5], 5.02 µM. Besides, the ΔTm in the test filed under Homo sapiens [1] is 8 °C; in the test filed under Homo sapiens [3], 11.2 °C. Also, the outcome in the test filed under Homo sapiens [2] was inactive.

As for `CCN(CC)CC(=O)Nc1ccccc1-c1nc(NCCCN(C)C)c2ccccc2n1`, the results for the ΔTm in the test filed under Homo sapiens [1] and in the test listed under Homo sapiens [3] were 0.7 °C and 2.1 °C, respectively. In addition, the outcome in the test filed under Homo sapiens [2] was Active.

As for `CN(C)CCCNc1nc(-c2ccccc2NC(=O)c2ccc(NC(=O)CN3CCN(C)CC3)cc2)nc2ccccc12`, the Kd in [4] is 2.75 µM; in test [5], 39.7 µM. In addition, the ΔTm was found to be 7.4 °C in the test listed under Homo sapiens [1] and 21.8 °C in the test listed under Homo sapiens [3]. In addition, the outcome in the test listed under Homo sapiens [2] was Active.

Turning to `CCN(CC)CC(=O)Nc1ccc(C(=O)Nc2ccccc2-c2nc(NCCCN(C)C)c3ccccc3n2)cc1`, the Kd in [4] was 8.34 µM; in [5], 11.9 µM. Also, the thermal shift (ΔTm) in the test filed under Homo sapiens [1] was 11.6 °C; in the test listed under Homo sapiens [3] it was 21.6 °C. In addition, in the test filed under Homo sapiens [2], the result was Active.

As a reminder, the IC50 is the concentration at which inhibition is half-maximal. Take `CN(C)CCCNCCC(=O)Nc1ccc(C(=O)Nc2cc(Cl)ccc2-c2nc(NCCCN(C)C)c3ccccc3n2)cc1`: the IC50 worked out at 2.3 µM in test [7] and 1.7 µM with HL-60 [10]. The affinity in [4], expressed as Kd, was 0.379 µM. In addition, the result in the test on HL-60 [8], in the test with HL-60 [9], in the test on HL-60 [12], in the test listed under Homo sapiens [2] and in the test with HL-60 [13] was Active. In addition, the ΔTm was 14.8 °C in the test listed under Homo sapiens [1] and over 28 °C in the test listed under Homo sapiens [3]. In addition, the outcome in test [6] was inactive. The Activity result with HL-60 [11] was “Dose-dependent effect”.

For the molecule `CCN(CC)CCC(=O)Nc1ccccc1-c1nc(NCCCN(C)C)c2ccccc2n1`, the ΔTm in the test filed under Homo sapiens [1] came to 2.5 °C; in the test listed under Homo sapiens [3], 8.2 °C. Further, the result in the test listed under Homo sapiens [2] was Active.

In the case of `CCN(CC)CCC(=O)Nc1ccc(C(=O)Nc2cc(Cl)ccc2-c2nc(NCCCN(C)C)c3ccccc3n2)cc1`, the dissociation constant (Kd) in [4] was found to be 0.302 µM. For the same molecule, the ΔTm turned out to be 2.8 °C in the test listed under Homo sapiens [1] and 21.9 °C in the test listed under Homo sapiens [3]. Further, the outcome in test [6] was inactive. Besides, the outcome in the test listed under Homo sapiens [2] was Active.

Consider `CN(C)CCCNc1nc(-c2ccccc2NC(=O)CN2CCN(C)CC2)nc2ccccc12`, for which the result in the test filed under Homo sapiens [14] and in the test listed under Homo sapiens [2] was inactive. Moreover, the figures for the ΔTm in the test listed under Homo sapiens [1] and in the test listed under Homo sapiens [3] were 0.6 °C and 3.1 °C, respectively.

Consider `CN(C)CCCNc1nc(-c2ccccc2NC(=O)CCN2CCOCC2)nc2ccccc12`, for which the ΔTm in the test listed under Homo sapiens [1] was determined as 0.9 °C; in the test listed under Homo sapiens [3] it was 4.3 °C. Besides, the result in the test listed under Homo sapiens [2] was inactive.

Consider `CN(C)CCCNc1nc(-c2ccccc2NC(=O)c2ccc(NC(=O)CN3CCOCC3)cc2)nc2ccccc12`, for which the ΔTm came out at 4.7 °C in the test listed under Homo sapiens [1] and 11.9 °C in the test listed under Homo sapiens [3]. Besides, the outcome in the test filed under Homo sapiens [2] was Active.

The molecule `CN(C)CCCNCCC(=O)Nc1ccccc1-c1nc(NCCCN(C)C)c2ccccc2n1` showed an IC50 in test [7] of over 50 µM. Moreover, the Kd is 3.36 µM in test [4] and 7.9 µM in test [5]. For the same molecule, the ΔTm in the test filed under Homo sapiens [1] worked out at 6.2 °C; in the test filed under Homo sapiens [3], 12.4 °C. Moreover, the result in the test filed under Homo sapiens [2] was Active.

In the case of `CN(C)CCCNc1nc(-c2ccccc2NC(=O)CN2CCCC2)nc2ccccc12`, the shift in melting temperature (ΔTm) in the test listed under Homo sapiens [1] was 2.6 °C; in the test listed under Homo sapiens [3] it was 7.3 °C. Besides, the outcome in the test filed under Homo sapiens [2] was Active.

With `CN(C)CCCNc1nc(-c2ccccc2NC(=O)CCN2CCN(C)CC2)nc2ccccc12`, the result in the test filed under Homo sapiens [14] was inactive. For the same molecule, the ΔTm in the test filed under Homo sapiens [1] was determined as 2.1 °C; in the test listed under Homo sapiens [3], 8 °C. Also, the result in the test filed under Homo sapiens [2] was Active.

For the molecule `CN(C)CCCNc1nc(-c2ccc(Cl)cc2NC(=O)c2ccc(NC(=O)CCN3CCCC3)cc2)nc2ccccc12`, the Kd in test [4] turned out to be 0.227 µM. The ΔTm in the test listed under Homo sapiens [1] was 5.7 °C; in the test filed under Homo sapiens [3], over 28 °C. In addition, the result in [6] was inactive. In addition, the result in the test listed under Homo sapiens [2] was Active.

Take `CN(C)CCCNc1nc(-c2ccccc2NC(=O)c2ccc(NC(=O)CCN3CCCC3)cc2)nc2ccccc12`: the shift in melting temperature (ΔTm) stood at 4.6 °C in the test filed under Homo sapiens [1] and 18.7 °C in the test listed under Homo sapiens [3]. In addition, the outcome in the test listed under Homo sapiens [2] was Active.

As for `CN(C)CCCNc1nc(-c2ccccc2NC(=O)CN2CCOCC2)nc2ccccc12`, the ΔTm in the test listed under Homo sapiens [1] amounted to 0 °C; in the test listed under Homo sapiens [3], 0.5 °C. The outcome in the test filed under Homo sapiens [2] was inactive.

In the case of `CN(C)CCCNCCC(=O)Nc1ccc(C(=O)Nc2ccccc2-c2nc(NCCCN(C)C)c3ccccc3n2)cc1`, the midpoint of inhibition in test [7], the IC50, lay at 30.9 µM. This molecule came in with a Kd in test [4] of 1.11 µM. The outcome in test [6] was inactive. In the test listed under Homo sapiens [2], the outcome was Active. In addition, the ΔTm in the test listed under Homo sapiens [3] is over 28 °C.
